Values after ≈ are worked out from the molar mass of the structure shown.
Columns and labels:
Staphylococcus aureus [1] = experiment: Antibacterial activity against Staphylococcus aureus at 50 ug/ml incubated for 24 hrs by agar well diffusion method; assay type: functional; settings: read-out: DIZ
Outline: (§1)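 Bacteria grown in nutrient broth at 37 °C for 24 h, then subcultured at room temperature. Compounds dissolved in DMSO at 5 mg mL⁻¹ and 5–20 µL added to 6 mm wells, giving 25, 50, 75, 100 µg per well. Gentamicin was the positive control and DMSO the negative control. Plates held at 37 °C for 24 h, then inhibition zone diameter (mm) measured. Values are means of three determinations.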

Fusarium oxysporum [2] = experiment: Antifungal activity against Fusarium oxysporum at 25 ug/ml incubated for 48 hrs by agar well diffusion method; assay type: functional; settings: read-out: DIZ
Outline: (§2)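 Compounds dissolved in DMSO at 5 mg mL⁻¹ and 5–20 µL added to 6 mm wells, giving 25, 50, 75, 100 µg per well. Bavistin was the positive control and DMSO the negative control. Plates incubated at 28 °C for 48 h, then inhibition zone diameter (mm) measured. Values are means of three determinations.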

Aspergillus niger [3] = experiment: Antifungal activity against Aspergillus niger at 75 ug/ml incubated for 48 hrs by agar well diffusion method; assay type: functional; settings: read-out: DIZ; outline: as §2
Candida albicans [4] = experiment: Antifungal activity against Candida albicans at 50 ug/ml incubated for 48 hrs by agar well diffusion method; assay type: functional; settings: read-out: DIZ; outline: as §2
Erythrocyte = experiment: Anti-inflammatory activity in human RBC assessed as inhibition of hypotonic solution-induced hemolysis after 10 mins by spectrophotometric method; assay type: functional, cell-based
Outline: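 Human blood (heparinized) washed with 0.9% saline, packed cells made into a 40% v/v stock in isotonic phosphate buffer (154 mM NaCl, 10 mM sodium phosphate, pH 7.4). Stock RBC mixed with hypotonic buffer (50 mM NaCl, 10 mM phosphate, pH 7.4) plus sample at 20–100 µg mL⁻¹.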

Klebsiella pneumoniae [5] = experiment: Antibacterial activity against Klebsiella pneumoniae at 25 ug/ml incubated for 24 hrs by agar well diffusion method; assay type: functional; settings: read-out: DIZ; outline: as §1
Staphylococcus aureus [6] = experiment: Antibacterial activity against Staphylococcus aureus at 25 ug/ml incubated for 24 hrs by agar well diffusion method; assay type: functional; settings: read-out: DIZ; outline: as §1
Klebsiella pneumoniae [7] = experiment: Antibacterial activity against Klebsiella pneumoniae at 100 ug/ml incubated for 24 hrs by agar well diffusion method; assay type: functional; settings: read-out: DIZ; outline: as §1
Bacillus subtilis [8] = experiment: Antibacterial activity against Bacillus subtilis at 25 ug/ml incubated for 24 hrs by agar well diffusion method; assay type: functional; settings: read-out: DIZ; outline: as §1
Staphylococcus aureus [9] = experiment: Antibacterial activity against Staphylococcus aureus at 75 ug/ml incubated for 24 hrs by agar well diffusion method; assay type: functional; settings: read-out: DIZ; outline: as §1
Bacillus subtilis [10] = experiment: Antibacterial activity against Bacillus subtilis at 50 ug/ml incubated for 24 hrs by agar well diffusion method; assay type: functional; settings: read-out: DIZ; outline: as §1
Fusarium oxysporum [11] = experiment: Antifungal activity against Fusarium oxysporum at 50 ug/ml incubated for 48 hrs by agar well diffusion method; assay type: functional; settings: read-out: DIZ; outline: as §2
Klebsiella pneumoniae [12] = experiment: Antibacterial activity against Klebsiella pneumoniae at 75 ug/ml incubated for 24 hrs by agar well diffusion method; assay type: functional; settings: read-out: DIZ; outline: as §1
Staphylococcus aureus [13] = experiment: Antibacterial activity against Staphylococcus aureus at 100 ug/ml incubated for 24 hrs by agar well diffusion method; assay type: functional; settings: read-out: DIZ; outline: as §1
Fusarium oxysporum [14] = experiment: Antifungal activity against Fusarium oxysporum at 75 ug/ml incubated for 48 hrs by agar well diffusion method; assay type: functional; settings: read-out: DIZ; outline: as §2
Bacillus subtilis [15] = experiment: Antibacterial activity against Bacillus subtilis at 75 ug/ml incubated for 24 hrs by agar well diffusion method; assay type: functional; settings: read-out: DIZ; outline: as §1
Aspergillus niger [16] = experiment: Antifungal activity against Aspergillus niger at 50 ug/ml incubated for 48 hrs by agar well diffusion method; assay type: functional; settings: read-out: DIZ; outline: as §2
Escherichia coli [17] = experiment: Antibacterial activity against Escherichia coli at 75 ug/ml incubated for 24 hrs by agar well diffusion method; assay type: functional; settings: read-out: DIZ; outline: as §1
Candida albicans [18] = experiment: Antifungal activity against Candida albicans at 100 ug/ml incubated for 48 hrs by agar well diffusion method; assay type: functional; settings: read-out: DIZ; outline: as §2
Escherichia coli [19] = experiment: Antibacterial activity against Escherichia coli at 25 ug/ml incubated for 24 hrs by agar well diffusion method; assay type: functional; settings: read-out: DIZ; outline: as §1
Fusarium oxysporum [20] = experiment: Antifungal activity against Fusarium oxysporum at 100 ug/ml incubated for 48 hrs by agar well diffusion method; assay type: functional; settings: read-out: DIZ; outline: as §2
Aspergillus niger [21] = experiment: Antifungal activity against Aspergillus niger at 25 ug/ml incubated for 48 hrs by agar well diffusion method; assay type: functional; settings: read-out: DIZ; outline: as §2
Klebsiella pneumoniae [22] = experiment: Antibacterial activity against Klebsiella pneumoniae at 50 ug/ml incubated for 24 hrs by agar well diffusion method; assay type: functional; settings: read-out: DIZ; outline: as §1
Bacillus subtilis [23] = experiment: Antibacterial activity against Bacillus subtilis at 100 ug/ml incubated for 24 hrs by agar well diffusion method; assay type: functional; settings: read-out: DIZ; outline: as §1
Candida albicans [24] = experiment: Antifungal activity against Candida albicans at 25 ug/ml incubated for 48 hrs by agar well diffusion method; assay type: functional; settings: read-out: DIZ; outline: as §2
Aspergillus niger [25] = experiment: Antifungal activity against Aspergillus niger at 100 ug/ml incubated for 48 hrs by agar well diffusion method; assay type: functional; settings: read-out: DIZ; outline: as §2
Escherichia coli [26] = experiment: Antibacterial activity against Escherichia coli at 50 ug/ml incubated for 24 hrs by agar well diffusion method; assay type: functional; settings: read-out: DIZ; outline: as §1
Candida albicans [27] = experiment: Antifungal activity against Candida albicans at 75 ug/ml incubated for 48 hrs by agar well diffusion method; assay type: functional; settings: read-out: DIZ; outline: as §2
Escherichia coli [28] = experiment: Antibacterial activity against Escherichia coli at 100 ug/ml incubated for 24 hrs by agar well diffusion method; assay type: functional; settings: read-out: DIZ; outline: as §1

CC[C@H](C)[C@H](N)C(=O)Oc1ccc2c(=O)c3ccccc3oc2c1.Cl
zone of inhibition at 50 µg/mL (Staphylococcus aureus [1]): 12 mm | zone of inhibition at 25 µg/mL (Fusarium oxysporum [2]): 11 mm | zone of inhibition at 75 µg/mL (Aspergillus niger [3]): 18 mm | zone of inhibition at 50 µg/mL (Candida albicans [4]): 14 mm | IC50 (Erythrocyte): 68 µg/mL | zone of inhibition at 25 µg/mL (Klebsiella pneumoniae [5]): 8 mm | zone of inhibition at 25 µg/mL (Staphylococcus aureus [6]): 7 mm | zone of inhibition at 100 µg/mL (Klebsiella pneumoniae [7]): 24 mm | zone of inhibition at 25 µg/mL (Bacillus subtilis [8]): 11 mm | zone of inhibition at 75 µg/mL (Staphylococcus aureus [9]): 19 mm | zone of inhibition at 50 µg/mL (Bacillus subtilis [10]): 17 mm | zone of inhibition at 50 µg/mL (Fusarium oxysporum [11]): 15 mm | zone of inhibition at 75 µg/mL (Klebsiella pneumoniae [12]): 18 mm | zone of inhibition at 100 µg/mL (Staphylococcus aureus [13]): 23 mm | zone of inhibition at 75 µg/mL (Fusarium oxysporum [14]): 19 mm | zone of inhibition at 75 µg/mL (Bacillus subtilis [15]): 20 mm | zone of inhibition at 50 µg/mL (Aspergillus niger [16]): 15 mm | zone of inhibition at 75 µg/mL (Escherichia coli [17]): 18 mm | zone of inhibition at 100 µg/mL (Candida albicans [18]): 20 mm | zone of inhibition at 25 µg/mL (Escherichia coli [19]): 10 mm | zone of inhibition at 100 µg/mL (Fusarium oxysporum [20]): 21 mm | zone of inhibition at 25 µg/mL (Aspergillus niger [21]): 10 mm | zone of inhibition at 50 µg/mL (Klebsiella pneumoniae [22]): 13 mm | zone of inhibition at 100 µg/mL (Bacillus subtilis [23]): 24 mm | zone of inhibition at 25 µg/mL (Candida albicans [24]): 10 mm | zone of inhibition at 100 µg/mL (Aspergillus niger [25]): 23 mm | zone of inhibition at 50 µg/mL (Escherichia coli [26]): 13 mm | zone of inhibition at 75 µg/mL (Candida albicans [27]): 16 mm | zone of inhibition at 100 µg/mL (Escherichia coli [28]): 22 mm

CC(C)(C)OC(=O)N[C@@H](CS)C(=O)Oc1ccc2c(=O)c3ccccc3oc2c1
zone of inhibition at 50 µg/mL (Staphylococcus aureus [1]): 28 mm | zone of inhibition at 25 µg/mL (Fusarium oxysporum [2]): 18 mm | zone of inhibition at 75 µg/mL (Aspergillus niger [3]): 31 mm | zone of inhibition at 50 µg/mL (Candida albicans [4]): 22 mm | IC50 (Erythrocyte): 32 µg/mL (≈ 77 µM) | zone of inhibition at 25 µg/mL (Klebsiella pneumoniae [5]): 18 mm | zone of inhibition at 25 µg/mL (Staphylococcus aureus [6]): 20 mm | zone of inhibition at 100 µg/mL (Klebsiella pneumoniae [7]): 34 mm | zone of inhibition at 25 µg/mL (Bacillus subtilis [8]): 20 mm | zone of inhibition at 75 µg/mL (Staphylococcus aureus [9]): 32 mm | zone of inhibition at 50 µg/mL (Bacillus subtilis [10]): 26 mm | zone of inhibition at 50 µg/mL (Fusarium oxysporum [11]): 24 mm | zone of inhibition at 75 µg/mL (Klebsiella pneumoniae [12]): 30 mm | zone of inhibition at 100 µg/mL (Staphylococcus aureus [13]): 34 mm | zone of inhibition at 75 µg/mL (Fusarium oxysporum [14]): 30 mm | zone of inhibition at 75 µg/mL (Bacillus subtilis [15]): 29 mm | zone of inhibition at 50 µg/mL (Aspergillus niger [16]): 26 mm | zone of inhibition at 75 µg/mL (Escherichia coli [17]): 30 mm | zone of inhibition at 100 µg/mL (Candida albicans [18]): 34 mm | zone of inhibition at 25 µg/mL (Escherichia coli [19]): 18 mm | zone of inhibition at 100 µg/mL (Fusarium oxysporum [20]): 35 mm | zone of inhibition at 25 µg/mL (Aspergillus niger [21]): 18 mm | zone of inhibition at 50 µg/mL (Klebsiella pneumoniae [22]): 24 mm | zone of inhibition at 100 µg/mL (Bacillus subtilis [23]): 34 mm | zone of inhibition at 25 µg/mL (Candida albicans [24]): 17 mm | zone of inhibition at 100 µg/mL (Aspergillus niger [25]): 34 mm | zone of inhibition at 50 µg/mL (Escherichia coli [26]): 26 mm | zone of inhibition at 75 µg/mL (Candida albicans [27]): 28 mm | zone of inhibition at 100 µg/mL (Escherichia coli [28]): 34 mm

Cl.N[C@@H](CS)C(=O)Oc1ccc2c(=O)c3ccccc3oc2c1
zone of inhibition at 50 µg/mL (Staphylococcus aureus [1]): 29 mm | zone of inhibition at 25 µg/mL (Fusarium oxysporum [2]): 20 mm | zone of inhibition at 75 µg/mL (Aspergillus niger [3]): 32 mm | zone of inhibition at 50 µg/mL (Candida albicans [4]): 26 mm | IC50 (Erythrocyte): 30 µg/mL | zone of inhibition at 25 µg/mL (Klebsiella pneumoniae [5]): 15 mm | zone of inhibition at 25 µg/mL (Staphylococcus aureus [6]): 20 mm | zone of inhibition at 100 µg/mL (Klebsiella pneumoniae [7]): 37 mm | zone of inhibition at 25 µg/mL (Bacillus subtilis [8]): 19 mm | zone of inhibition at 75 µg/mL (Staphylococcus aureus [9]): 35 mm | zone of inhibition at 50 µg/mL (Bacillus subtilis [10]): 26 mm | zone of inhibition at 50 µg/mL (Fusarium oxysporum [11]): 28 mm | zone of inhibition at 75 µg/mL (Klebsiella pneumoniae [12]): 30 mm | zone of inhibition at 100 µg/mL (Staphylococcus aureus [13]): 39 mm | zone of inhibition at 75 µg/mL (Fusarium oxysporum [14]): 33 mm | zone of inhibition at 75 µg/mL (Bacillus subtilis [15]): 31 mm | zone of inhibition at 50 µg/mL (Aspergillus niger [16]): 27 mm | zone of inhibition at 75 µg/mL (Escherichia coli [17]): 34 mm | zone of inhibition at 100 µg/mL (Candida albicans [18]): 40 mm | zone of inhibition at 25 µg/mL (Escherichia coli [19]): 19 mm | zone of inhibition at 100 µg/mL (Fusarium oxysporum [20]): 39 mm | zone of inhibition at 25 µg/mL (Aspergillus niger [21]): 19 mm | zone of inhibition at 50 µg/mL (Klebsiella pneumoniae [22]): 23 mm | zone of inhibition at 100 µg/mL (Bacillus subtilis [23]): 34 mm | zone of inhibition at 25 µg/mL (Candida albicans [24]): 17 mm | zone of inhibition at 100 µg/mL (Aspergillus niger [25]): 37 mm | zone of inhibition at 50 µg/mL (Escherichia coli [26]): 28 mm | zone of inhibition at 75 µg/mL (Candida albicans [27]): 35 mm | zone of inhibition at 100 µg/mL (Escherichia coli [28]): 39 mm
